# Laboratory results as given in ChEMBL document CHEMBL4354820, “Optimizing Targeted Inhibitors of P-Glycoprotein Using Computational and Structure-Guided Approaches” (J Med Chem, 2019).
# How the values were obtained:
# [1] = target: T1, ATP-dependent translocase ABCB1 (Homo sapiens, UniProt P08183); experiment: Ratio of inhibition of P-gp overexpressed in human DU145-TxR cells assessed as increase in intracellular compound accumulation after 2.5 hrs in presence of tariquidar by LC-MS/MS analysis to Inhibition of P-gp overexpressed in human DU145-TxR cells assessed as decrease in intracellular compound accumulation after 2.5 hrs in absence of tariquidar by LC-MS/MS analysis; format: cell-based
# T1 sequence (P08183 whole entry): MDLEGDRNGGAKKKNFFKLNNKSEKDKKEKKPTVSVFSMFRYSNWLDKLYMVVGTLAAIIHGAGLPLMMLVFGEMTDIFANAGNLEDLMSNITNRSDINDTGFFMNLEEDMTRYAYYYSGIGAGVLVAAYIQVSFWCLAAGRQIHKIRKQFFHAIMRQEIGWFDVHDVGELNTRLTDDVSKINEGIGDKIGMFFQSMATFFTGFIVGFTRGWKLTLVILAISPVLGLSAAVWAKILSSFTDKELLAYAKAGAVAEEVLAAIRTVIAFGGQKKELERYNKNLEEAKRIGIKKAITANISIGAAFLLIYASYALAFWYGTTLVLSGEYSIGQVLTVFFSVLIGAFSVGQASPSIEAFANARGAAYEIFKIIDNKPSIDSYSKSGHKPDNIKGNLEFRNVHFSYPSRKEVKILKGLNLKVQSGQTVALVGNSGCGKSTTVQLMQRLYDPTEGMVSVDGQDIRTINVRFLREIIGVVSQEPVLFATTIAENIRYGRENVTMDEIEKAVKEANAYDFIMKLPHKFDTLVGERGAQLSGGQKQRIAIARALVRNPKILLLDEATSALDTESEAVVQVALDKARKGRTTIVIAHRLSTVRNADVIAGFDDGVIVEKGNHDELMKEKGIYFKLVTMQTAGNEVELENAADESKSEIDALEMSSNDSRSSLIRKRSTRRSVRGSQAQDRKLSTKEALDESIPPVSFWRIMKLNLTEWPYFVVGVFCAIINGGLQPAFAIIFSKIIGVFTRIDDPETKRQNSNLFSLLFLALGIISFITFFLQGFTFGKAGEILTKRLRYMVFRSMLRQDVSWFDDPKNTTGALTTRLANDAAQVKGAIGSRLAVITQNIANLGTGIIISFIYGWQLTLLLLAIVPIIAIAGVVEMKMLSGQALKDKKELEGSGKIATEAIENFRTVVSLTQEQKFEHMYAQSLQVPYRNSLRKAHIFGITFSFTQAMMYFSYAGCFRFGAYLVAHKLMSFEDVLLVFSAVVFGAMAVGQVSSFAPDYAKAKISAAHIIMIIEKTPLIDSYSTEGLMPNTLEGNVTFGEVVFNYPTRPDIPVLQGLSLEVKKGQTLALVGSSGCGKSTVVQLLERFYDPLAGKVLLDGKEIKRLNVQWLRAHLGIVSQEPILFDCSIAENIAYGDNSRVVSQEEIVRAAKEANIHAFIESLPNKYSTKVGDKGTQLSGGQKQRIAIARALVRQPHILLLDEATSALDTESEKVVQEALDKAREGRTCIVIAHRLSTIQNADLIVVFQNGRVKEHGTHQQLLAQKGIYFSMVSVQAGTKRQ
# Method in brief: (§1)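 P-gp-overexpressing DU145TXR cells exposed to test compounds with or without tariquidar. Intracellular compound measured by LC–MS/MS, with daunorubicin as a transported-substrate control. Ratio is accumulation with tariquidar divided by accumulation without.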
# [2] = system: P-glycoprotein 1 Abcb1a (Mus musculus); experiment: Inhibition of 2',3'-(2,2,5,5,-tetramethyl-3-pyrroline-l-oxyl-3-carboxylic acid ester)ATP interaction with mouse MDR3 P-gp expressed in Escherichia coli BL21 (DE3) assessed as reduction in ATP binding from 2 to 1 of nucleotide to mol of protein by ESR analysis (reference value: 1.8 +/- 0.1)
# [3] = target: T1, ATP-dependent translocase ABCB1; experiment: Reversal of P-gp mediated multidrug resistance in human DU145-TxR cells overexpressing P-gp assessed as potentiation of paclitaxel-induced cytotoxicity by measuring fold reduction paclitaxel IC50 at 5 uM after 48 hrs by MTT assay relative to parent compound; format: cell-based
# Method in brief: (§2)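 DU145TXR cells seeded at 3000 per well, 24 h later treated 48 h with paclitaxel alone or with 3, 5, 7 or 10 μM inhibitor in complete medium (DMSO vehicle). MTT 4 h, formazan dissolved in DMSO, A570 read, background subtracted, viability relative to DMSO. IC50 by four-parameter nonlinear fit; eight replicates, at least two experiments. Fold values compare paclitaxel alone or with parent inhibitor.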
# [4] = target: T1, ATP-dependent translocase ABCB1; experiment: Inhibition of P-gp overexpressed in human DU145-TxR cells assessed as increase in cellular accumulation of calcein AM at 2 uM pretreated followed by calcein AM addition by fluorescence imaging analysis; format: cell-based
# Method in brief: (§3)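 Confluent DU145TXR monolayers in phenol red-free RPMI 1640 given 2 μM inhibitor (DMSO vehicle) and 1 μg mL−1 calcein AM, either added together or after a 6 h inhibitor-only preincubation at 37 °C. Calcein fluorescence (ex 485 / em 535 nm) read over 60 min at 20 min intervals. Six replicates, at least two independent experiments.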
# [5] = target: P-glycoprotein 1 Abcb1a (Mus musculus); experiment: Inhibition of spin-labelled adenine nucleotide interaction with mouse MDR3 P-gp expressed in Escherichia coli BL21 (DE3) assessed as apparent dissociation constant by ESR analysis (reference value: 36.5 +/- 3.6 uM)
# [6] = target: T2, P-glycoprotein (ABCB1, mouse MDR3) ATPase (Mus musculus, UniProt P21447); experiment: Inhibition of verampil-stimulated ATPase hydrolysis in recombinant mouse MDR3 expressed in Pichia pastoris measured after 30 mins in presence of NADH by coupled enzyme assay (reference value: 100 +/- 8 %); set-up: scale not given: the % may be the effect or the level left; conditions: recombinant mouse MDR3 (P-gp) expressed in Pichia pastoris
# T2 sequence (P21447 whole entry): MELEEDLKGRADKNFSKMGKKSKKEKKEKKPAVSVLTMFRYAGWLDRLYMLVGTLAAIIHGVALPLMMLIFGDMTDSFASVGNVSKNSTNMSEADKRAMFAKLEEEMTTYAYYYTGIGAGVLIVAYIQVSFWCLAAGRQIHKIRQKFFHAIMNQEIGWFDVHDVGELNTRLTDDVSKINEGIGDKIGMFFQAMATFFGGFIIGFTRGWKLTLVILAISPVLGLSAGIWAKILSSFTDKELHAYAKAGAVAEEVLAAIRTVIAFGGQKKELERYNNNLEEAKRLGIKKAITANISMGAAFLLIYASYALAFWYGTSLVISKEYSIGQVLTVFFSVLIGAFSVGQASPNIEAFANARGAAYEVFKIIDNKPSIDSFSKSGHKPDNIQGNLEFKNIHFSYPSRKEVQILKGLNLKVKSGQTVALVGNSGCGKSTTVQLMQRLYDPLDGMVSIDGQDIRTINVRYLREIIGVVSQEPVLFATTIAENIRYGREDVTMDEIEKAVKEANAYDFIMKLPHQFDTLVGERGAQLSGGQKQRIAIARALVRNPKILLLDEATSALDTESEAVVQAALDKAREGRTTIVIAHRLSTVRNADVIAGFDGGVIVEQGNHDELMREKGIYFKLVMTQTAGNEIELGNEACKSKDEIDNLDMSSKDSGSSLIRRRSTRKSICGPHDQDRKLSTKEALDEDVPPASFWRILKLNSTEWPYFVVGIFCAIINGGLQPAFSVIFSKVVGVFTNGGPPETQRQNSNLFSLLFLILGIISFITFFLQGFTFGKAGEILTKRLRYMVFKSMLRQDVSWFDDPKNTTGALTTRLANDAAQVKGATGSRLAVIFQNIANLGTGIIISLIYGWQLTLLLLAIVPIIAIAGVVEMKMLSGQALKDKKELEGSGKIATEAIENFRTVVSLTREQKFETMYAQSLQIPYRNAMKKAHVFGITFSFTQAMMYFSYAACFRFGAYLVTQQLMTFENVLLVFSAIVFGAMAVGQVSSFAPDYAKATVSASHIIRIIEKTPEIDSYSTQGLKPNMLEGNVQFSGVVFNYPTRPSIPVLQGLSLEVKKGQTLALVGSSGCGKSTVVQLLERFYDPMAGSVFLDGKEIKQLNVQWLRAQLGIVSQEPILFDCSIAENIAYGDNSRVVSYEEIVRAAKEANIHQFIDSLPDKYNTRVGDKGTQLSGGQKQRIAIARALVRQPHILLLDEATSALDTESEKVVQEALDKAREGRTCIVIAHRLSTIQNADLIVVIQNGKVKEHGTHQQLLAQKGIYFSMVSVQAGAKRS
# [7] = target: T1, ATP-dependent translocase ABCB1; experiment: Reversal of P-gp mediated multidrug resistance in human DU145-TxR cells overexpressing P-gp assessed as potentiation of paclitaxel-induced cytotoxicity by measuring fold reduction paclitaxel IC50 at 10 uM after 48 hrs by MTT assay relative to paclitaxel alone; format: cell-based; method in brief: as §2
# [8] = target: T1, ATP-dependent translocase ABCB1; experiment: Reversal of P-gp mediated multidrug resistance in human DU145-TxR cells overexpressing P-gp assessed as potentiation of paclitaxel-induced cytotoxicity by measuring fold reduction paclitaxel IC50 at 10 uM after 48 hrs by MTT assay relative to parent compound; format: cell-based; method in brief: as §2
# [9] = target: T1, ATP-dependent translocase ABCB1; experiment: Inhibition of P-gp overexpressed in human DU145-TxR cells assessed as increase in cellular accumulation of calcein AM at 2 uM preincubated for 6 hrs followed by calcein AM addition by fluorescence imaging analysis; format: cell-based; method in brief: as §3
# [10] = target: T3, P-glycoprotein (ABCB1, MDR1) ATPase (Homo sapiens, UniProt P08183); experiment: Inhibition of verampil-stimulated ATPase hydrolysis in recombinant human MDR1 expressed in Pichia pastoris measured after 30 mins in presence of NADH by coupled enzyme assay (reference value: 100 +/- 6 %); set-up: scale not given: the % may be the effect or the level left; conditions: recombinant human MDR1 (P-gp) expressed in Pichia pastoris
# T3 sequence (P08183 whole entry): as the sequence (P08183 whole entry) above
# [11] = target: T1, ATP-dependent translocase ABCB1; experiment: Reversal of P-gp mediated multidrug resistance in human DU145-TxR cells overexpressing P-gp assessed as potentiation of paclitaxel-induced cytotoxicity by measuring fold reduction paclitaxel IC50 at 5 uM after 48 hrs by MTT assay relative to paclitaxel alone; format: cell-based; method in brief: as §2
# [12] = target: T1, ATP-dependent translocase ABCB1; experiment: Reversal of P-gp mediated multidrug resistance in human DU145-TxR cells overexpressing P-gp assessed as potentiation of paclitaxel-induced cytotoxicity by measuring fold reduction paclitaxel IC50 at 7 uM after 48 hrs by MTT assay relative to paclitaxel alone; format: cell-based; method in brief: as §2
# [13] = target: T1, ATP-dependent translocase ABCB1; experiment: Reversal of P-gp mediated multidrug resistance in human DU145-TxR cells overexpressing P-gp assessed as potentiation of paclitaxel-induced cytotoxicity by measuring fold reduction paclitaxel IC50 at 3 uM after 48 hrs by MTT assay relative to paclitaxel alone; format: cell-based; method in brief: as §2
# [14] = target: T3, P-glycoprotein (ABCB1, MDR1) ATPase; experiment: Effect on basal ATPase hydrolysis of recombinant human MDR1 expressed in Pichia pastoris measured after 30 mins in presence of NADH by coupled enzyme assay (reference value: 100 +/- 5 %); set-up: scale not given: the % may be the effect or the level left; conditions: recombinant human MDR1 (P-gp) expressed in Pichia pastoris, read-out: Activity
# [15] = target: T1, ATP-dependent translocase ABCB1; experiment: Reversal of P-gp mediated multidrug resistance in human DU145-TxR cells overexpressing P-gp assessed as potentiation of paclitaxel-induced cytotoxicity by measuring fold reduction paclitaxel IC50 at 7 uM after 48 hrs by MTT assay relative to parent compound; format: cell-based; method in brief: as §2
# [16] = target: T1, ATP-dependent translocase ABCB1; experiment: Reversal of P-gp mediated multidrug resistance in human DU145-TxR cells overexpressing P-gp assessed as potentiation of paclitaxel-induced cytotoxicity by measuring fold reduction paclitaxel IC50 at 3 uM after 48 hrs by MTT assay relative to parent compound; format: cell-based; method in brief: as §2
# [17] = target: T2, P-glycoprotein (ABCB1, mouse MDR3) ATPase; experiment: Effect on basal ATPase hydrolysis of recombinant mouse MDR3 expressed in Pichia pastoris measured after 30 mins in presence of NADH by coupled enzyme assay (reference value: 100 +/- 7 %); set-up: scale not given: the % may be the effect or the level left; conditions: recombinant mouse MDR3 (P-gp) expressed in Pichia pastoris, read-out: Activity
# [18] = target: T2, P-glycoprotein (ABCB1, mouse MDR3) ATPase; experiment: Effect on verampil-mediated ATPase hydrolysis of recombinant mouse MDR3 expressed in Pichia pastoris measured after 30 mins in presence of NADH by coupled enzyme assay (reference value: 100 +/- 8 %); set-up: scale not given: the % may be the effect or the level left; conditions: recombinant mouse MDR3 (P-gp) expressed in Pichia pastoris, read-out: Activity
# [19] = target: T1, ATP-dependent translocase ABCB1; experiment: Inhibition of P-gp overexpressed in human DU145-TxR cells assessed as increase in intracellular compound accumulation after 2.5 hrs in presence of tariquidar by LC-MS/MS analysis; format: cell-based; method in brief: as §1
# [20] = target: T2, P-glycoprotein (ABCB1, mouse MDR3) ATPase; experiment: Stimulation of basal ATPase hydrolysis in recombinant mouse MDR3 expressed in Pichia pastoris measured after 30 mins in presence of NADH by coupled enzyme assay (reference value: 100 +/- 7 %); set-up: scale not given: the % may be the effect or the level left; conditions: recombinant mouse MDR3 (P-gp) expressed in Pichia pastoris, read-out: Activity
# [21] = target: T3, P-glycoprotein (ABCB1, MDR1) ATPase; experiment: Basal ATPase hydrolysis in recombinant human MDR1 expressed in Pichia pastoris measured after 30 mins in presence of NADH by coupled enzyme assay (reference value: 100 +/- 5 %); set-up: scale not given: the % may be the effect or the level left; conditions: recombinant human MDR1 (P-gp) expressed in Pichia pastoris
# [22] = target: T2, P-glycoprotein (ABCB1, mouse MDR3) ATPase; experiment: Stimulation of verampil-mediated ATPase hydrolysis in recombinant mouse MDR3 expressed in Pichia pastoris measured after 30 mins in presence of NADH by coupled enzyme assay (reference value: 100 +/- 8 %); set-up: scale not given: the % may be the effect or the level left; conditions: recombinant mouse MDR3 (P-gp) expressed in Pichia pastoris, read-out: Activity
SMILES,Ratio [1],Activity [2],inhibition (INH) [4],Kd [5] [µM],Activity at 0.5 h [6] [%],inhibition (INH) [9],Activity at 0.5 h [10] [%],Activity at 0.5 h [14] [%],Activity at 0.5 h [17] [%],Activity at 0.5 h [18] [%],inhibition (INH) [19],fold change (FC) [3],fold change (FC) [7],fold change (FC) [8],fold change (FC) [11],fold change (FC) [12],fold change (FC) [13],fold change (FC) [15],fold change (FC) [16],other results
Cc1cc(C)c(-c2cc(NC(=O)CSc3nnc4c(n3)[nH]c3ccccc34)n(-c3ccccc3)n2)cc1C,1,1.8,Active,24.1,68,Active,66,87,101,–,–,9.2,125,3.4,101,125,5,3.4,1.5,–
Cc1cc(C)c(-c2cc(NC(=O)CSCC(=O)NCc3ccc(F)cc3)n(-c3ccccc3)n2)cc1C,1.3,1.9,Active,25.7,–,Active,59,95,143,98,Active,0.5,16,0.2,5.6,11,4.6,0.3,1.4,–
Cc1cc(C)c(-c2cc(NC(=O)CSc3n[nH]c(C4CC4)n3)n(-c3ccccc3)n2)cc1C,1,1.9,Active,71,49,Active,62,–,95,–,–,1,101,1,11,36,3,1,1,–
Cc1cc(C)c(-c2cc(NC(=O)CSCC(=O)Nc3ccc4ncsc4c3)n(-c3ccccc3)n2)cc1C,1.2,1.9,Active,25.6,–,Active,59,84,–,123,Active,34,2118,27,372,731,12,20,3.7,Activity at 0.5 h [20]: 355%
Cc1cc(C)c(-c2cc(NC(=O)CSCC(=O)N3c4ccccc4CCc4ccccc43)n(-c3ccccc3)n2)cc1C,1,1.8,Active,36.9,50,Active,62,83,88,–,–,3.7,530,5,41,353,13,10,3.8,–

# The next molecules have a lower Kd [5] than those just listed; values first:
Ratio [1],Activity [2],inhibition (INH) [4],Kd [5] [µM],Activity at 0.5 h [6] [%],inhibition (INH) [9],Activity at 0.5 h [10] [%],Activity at 0.5 h [14] [%],Activity at 0.5 h [17] [%],Activity at 0.5 h [18] [%],inhibition (INH) [19],SMILES,fold change (FC) [3],fold change (FC) [7],fold change (FC) [8],fold change (FC) [11],fold change (FC) [12],fold change (FC) [13],fold change (FC) [15],fold change (FC) [16],other results
1.1,1.7,Active,22.8,62,Active,27,–,–,–,–,Cc1cc(C)c(-c2cc(NC(=O)CSc3cccc(NC(=O)c4cncc(Br)c4)c3)n(-c3ccccc3)n2)cc1C,9.7,353,3.5,106,236,38,6.6,11,Activity at 0.5 h [20]: 150%; Activity at 0.5 h [21]: 72%
1.1,1.7,Active,23.1,–,Active,64,–,105,108,–,Cc1cc(C)c(-c2cc(NC(=O)CSCC(=O)c3ccc4c(c3)Cc3ccccc3-4)n(-c3ccccc3)n2)cc1C,1.3,37,0.4,14,34,8,1,2.4,Activity at 0.5 h [21]: 69%
1.9,1.2,Active,20.1,–,Active,61,89,–,–,Active,COc1cc(NC(=O)CSCC(=O)Nc2cc(-c3cc(C)c(C)cc3C)nn2-c2ccccc2)cc(OC)c1OC,102,30286,300,1116,3312,11,92,3.4,Activity at 0.5 h [22]: 194%
